# According to ChEMBL document CHEMBL1938250, “The discovery of non-benzimidazole and brain-penetrant prolylcarboxypeptidase inhibitors” (Bioorg Med Chem Lett, 2012):
# The source made the active and inactive calls. The rule behind the calls is not given here.
# How the values were obtained:
# [1] = target: T1, Lysosomal Pro-X carboxypeptidase (Mus musculus, UniProt Q7TMR0); test: Inhibition of recombinant mouse PrCP using Mca-Ala-Pro-Lys(Dnp)-OH as substrate measured for 30 mins by continuous fluorometric assay
# T1 sequence (Q7TMR0 whole entry): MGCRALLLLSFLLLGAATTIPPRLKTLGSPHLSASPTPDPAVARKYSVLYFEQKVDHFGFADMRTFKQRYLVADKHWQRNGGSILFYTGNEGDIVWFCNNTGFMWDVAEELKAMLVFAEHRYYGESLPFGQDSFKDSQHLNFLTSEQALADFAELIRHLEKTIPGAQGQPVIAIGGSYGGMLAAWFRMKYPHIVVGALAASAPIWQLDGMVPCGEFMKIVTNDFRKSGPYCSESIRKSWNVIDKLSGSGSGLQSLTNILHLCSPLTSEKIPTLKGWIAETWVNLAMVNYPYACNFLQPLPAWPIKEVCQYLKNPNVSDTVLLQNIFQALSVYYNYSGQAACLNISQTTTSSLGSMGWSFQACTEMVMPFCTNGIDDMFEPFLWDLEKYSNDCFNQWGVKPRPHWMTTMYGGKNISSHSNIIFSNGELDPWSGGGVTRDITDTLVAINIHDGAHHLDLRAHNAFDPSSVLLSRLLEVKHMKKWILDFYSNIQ
# [2] = target: T1, Lysosomal Pro-X carboxypeptidase; test: Inhibition of PrCP-mediated conversion of Ang3 to Ang(2-7) in mouse plasma
# How it was run: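 Whole mouse plasma was pretreated with protease inhibitors to block non-PrCP conversion of angiotensin III. Inhibitor was then added, and the rate of conversion of AngIII to Ang(2–7) was compared with a vehicle-treated control.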
# [3] = Half life in mouse at 1 mg/kg, iv and 2 mg/kg, po by LC-MS/MS analysis; format: ADME, organism-based; details: in vivo
# How it was run: (§1)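 Mice received 1 mg/kg IV (n = 2) or 2 mg/kg PO (n = 3). The formulation was 1 mg/mL in ethanol–PEG–water (20:40:40). Blood was deproteinized with acetonitrile and drug levels were measured by LC/MS/MS. Outputs were clearance, Vd, half-life, %F and dose-normalized oral AUC.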
# [4] = Oral bioavailability in mouse at 2 mg/kg by LC-MS/MS analysis; format: ADME, organism-based; details: in vivo; how it was run: as §1
# [5] = Volume of distribution in mouse at 1 mg/kg, iv and 2 mg/kg, po by LC-MS/MS analysis; format: ADME, organism-based; details: in vivo
# How it was run: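 Mouse PK with the compound formulated at 1 mg/mL in ethanol–PEG–water (20:40:40). Given IV at 1 mg/kg (n = 2) and PO at 2 mg/kg (n = 3). Blood concentrations were measured by LC/MS/MS after protein precipitation with acetonitrile. Volume of distribution is reported in L/kg.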
# [6] = Clearance in mouse at 1 mg/kg, iv and 2 mg/kg, po by LC-MS/MS analysis; format: ADME, organism-based; details: in vivo; how it was run: as §1
# Mus musculus [7] = test: Normalized AUC in mouse at 2 mg/kg, po by LC-MS/MS analysis; format: ADME, organism-based; design: dose 2 mg/kg, route oral; details: in vivo; how it was run: as §1
# Mus musculus [8] = test: Induction of weight loss in wild type PrCP expressing mouse at 30 mg/kg, sc administered for 7 days; format: functional, organism-based; design: dose 30 mg/kg
# How it was run: (§2)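 Wild-type and PrCP knockout mice (n = 8 per group) received continuous subcutaneous infusion by pump for 7 days at 10 or 30 mg/kg. The vehicle was DMSO–1,2-propanediol (1:1 v/v). Body weight and food intake were recorded daily and compared with a vehicle group. Injection-site adverse events were noted, and terminal plasma drug concentration was measured.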
# Mus musculus [9] = test: Induction of weight loss in PrCP knock-out mouse at 10 mg/kg, sc administered for 7 days; format: functional, organism-based; design: dose 10 mg/kg; how it was run: as §2
# Mus musculus [10] = species on record: Mus musculus; details: 10 mg/kg
# Mus musculus [11] = test: Induction of weight loss in PrCP knock-out mouse at 30 mg/kg, sc administered for 7 days; format: functional, organism-based; design: dose 30 mg/kg; how it was run: as §2
# Mus musculus [12] = test: Terminal plasma PrCP inhibition in eDIO mouse model at 10 mg/kg, sc administered for 7 days; format: functional; details: 168 h, route subcutaneous
# Mus musculus [13] = test: Inhibition of wild type PrCP in mouse plasma at 10 mg/kg, sc administered for 7 days by fluorescence analysis; format: functional; details: 168 h, route subcutaneous
# Mus musculus [14] = test: Inhibition of wild type PrCP in mouse plasma at 30 mg/kg, sc administered for 7 days by fluorescence analysis; format: functional; details: 168 h, route subcutaneous
# Mus musculus [15] = test: Induction of weight loss in wild type PrCP expressing mouse at 10 mg/kg, sc administered for 7 days; format: functional, organism-based; design: dose 10 mg/kg; how it was run: as §2
# [16] = Drug uptake in MDR1A knock-out CF1 mouse brain at 30 mg/kg, po after 2 hrs; format: ADME, organism-based; design: dose 30 mg/kg, route oral; details: read-out: Drug uptake
# How it was run: (§3)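 CF1 MDR1A wild-type and MDR1A(-/-) mice (n = 4 each) received a single 30 mg/kg oral dose. Plasma and brain concentrations (nM) were measured at 2 and 6 h post-dose. The brain/plasma ratio was derived for each time point.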
# [17] = Drug uptake in MDR1A knock-out CF1 mouse plasma at 30 mg/kg, po after 6 hrs; format: ADME, organism-based; design: dose 30 mg/kg, route oral; how it was run: as §3
# [18] = Ratio of drug level in brain to plasma in wild type MDR1A expressing CF1 mouse at 30 mg/kg, po after 6 hrs; format: ADME, organism-based; design: dose 30 mg/kg, route oral; details: read-out: BPR; how it was run: as §3
# [19] = Drug uptake in wild type MDR1A expressing CF1 mouse brain at 30 mg/kg, po after 6 hrs; format: ADME, organism-based; design: dose 30 mg/kg, route oral; details: read-out: Drug uptake; how it was run: as §3
# [20] = Ratio of drug level in brain to plasma in MDR1A knock-out CF1 mouse at 30 mg/kg, po after 2 hrs; format: ADME, organism-based; design: dose 30 mg/kg, route oral; details: read-out: BPR; how it was run: as §3
# [21] = Drug uptake in wild type MDR1A expressing CF1 mouse plasma at 30 mg/kg, po after 2 hrs; format: ADME, organism-based; design: dose 30 mg/kg, route oral; how it was run: as §3
# [22] = Drug uptake in wild type MDR1A expressing CF1 mouse plasma at 30 mg/kg, po after 6 hrs; format: ADME, organism-based; design: dose 30 mg/kg, route oral; how it was run: as §3
# [23] = Ratio of drug level in brain to plasma in MDR1A knock-out CF1 mouse at 30 mg/kg, po after 6 hrs; format: ADME, organism-based; design: dose 30 mg/kg, route oral; details: read-out: BPR; how it was run: as §3
# [24] = Drug uptake in wild type MDR1A expressing CF1 mouse brain at 30 mg/kg, po after 2 hrs; format: ADME, organism-based; design: dose 30 mg/kg, route oral; details: read-out: Drug uptake; how it was run: as §3
# [25] = Drug uptake in MDR1A knock-out CF1 mouse plasma at 30 mg/kg, po after 2 hrs; format: ADME, organism-based; design: dose 30 mg/kg, route oral; how it was run: as §3
# [26] = Ratio of drug level in brain to plasma in wild type MDR1A expressing CF1 mouse at 30 mg/kg, po after 2 hrs; format: ADME, organism-based; design: dose 30 mg/kg, route oral; details: read-out: BPR; how it was run: as §3
# [27] = Drug uptake in MDR1A knock-out CF1 mouse brain at 30 mg/kg, po after 6 hrs; format: ADME, organism-based; design: dose 30 mg/kg, route oral; details: read-out: Drug uptake; how it was run: as §3
smiles,measurement,setting,value
O=C(CCN1CCC(c2nc(-c3ccccn3)no2)CC1)N1CCC[C@H]1c1nc2cc(Cl)c(Cl)cc2[nH]1,IC50,[1],4 nM
O=C(CCN1CCC(c2ccccc2)CC1)NC(c1ccncc1)c1ccc(Cl)cc1 (racemic),IC50,[1],2.1 nM
O=C(CCN1CCC(c2ccccc2)CC1)NC(c1ccc(Cl)cc1)C(F)F (centres undefined),IC50,[1],17 nM
same,IC50,[2],17 nM
O=C(CCN1CCC(c2nc(-c3ccccn3)no2)CC1)NC(c1ccc(Cl)cc1)c1ccc(Cl)cc1,IC50,[1],10 nM
same,half-life,[3],0.7 h
same,bioavailability,[4],1.3%
same,Vd,[5],5.6 L/kg
same,clearance,[6],105 mL/min/kg
same,IC50,[2],305 nM
same,AUC/dose,Mus musculus [7],< 0.01 µM·kg·h/mg
C[C@H](NC(=O)CCN1CCC(c2nc(-c3ccccn3)no2)CC1)c1ccc(F)cc1,IC50,[2],348 nM
CC(C)[C@H](NC(=O)CCN1CCC(c2ccccc2)CC1)c1ccc(Cl)cc1,IC50,[1],5.2 nM
same,Activity,Mus musculus [8],Active
same,Activity,Mus musculus [9],inactive
same,inhibition,Mus musculus [10],inactive
same,Activity,Mus musculus [11],Active
same,inhibition in vivo at 10 mg/kg,Mus musculus [12],65%
same,inhibition in vivo at 10 mg/kg,Mus musculus [13],87%
same,inhibition in vivo at 30 mg/kg,Mus musculus [14],85%
same,Activity,Mus musculus [15],inactive
same,IC50,[2],12.6 nM
O=C(CCN1CCC(c2nc(-c3ccccn3)no2)CC1)NC(c1ccc(Cl)cc1)C(F)F (racemic),IC50,[2],156 nM
C[C@H](NC(=O)CCN1CCC(c2ccccc2)CC1)c1ccc(Br)cc1,IC50,[1],20 nM
C[C@@H](c1ccc(-c2ccccc2)cc1)[C@H](NC(=O)C(C)(C)N)C(=O)NC(c1ccc(Cl)cc1)C(F)F (mixture of isomers),IC50,[1],6.6 nM
same,IC50,[2],458 nM
O=C(CCN1CCC(c2ccccc2)CC1)N1CCC[C@H]1c1nc2cc(Cl)c(Cl)cc2[nH]1,IC50,[2],> 10000 nM
C[C@@H](c1ccc(-c2ccccc2)cc1)[C@H](N)C(=O)NC(c1ccncc1)c1ccc(Cl)cc1 (mixture of isomers),IC50,[1],1.4 nM
same,IC50,[2],108 nM
O=C(CCN1CCC(c2ccccc2)CC1)NC(c1ccc(Cl)cc1)C(F)(F)F (centres undefined),IC50,[1],14 nM
O=C(CCN1CCC(c2ccccc2)CC1)NC(c1ccc(Cl)cc1)c1ccc(Cl)cc1,IC50,[1],4 nM
same,IC50,[2],58 nM
C[C@H](NC(=O)[C@@H](NC(=O)C(C)(C)N)[C@@H](C)c1ccc(-c2ccccc2)cc1)c1ccc(Cl)cc1,IC50,[1],2.3 nM
same,IC50,[2],198 nM
C[C@H](NC(=O)CCN1CCC(c2ccccc2)CC1)c1ccc(Cl)cc1,IC50,[1],54 nM
same,half-life,[3],2.3 h
same,bioavailability,[4],< 1%
same,Vd,[5],27 L/kg
same,clearance,[6],185 mL/min/kg
same,IC50,[2],240 nM
same,AUC/dose,Mus musculus [7],< 0.01 µM·kg·h/mg
C[C@H](NC(=O)[C@@H](N)[C@@H](C)c1ccc(-c2ccccc2)cc1)c1ccc(Cl)cc1,IC50,[1],11 nM
same,IC50,[2],570 nM
Cn1cc(C(NC(=O)CCN2CCC(c3ccccc3)CC2)c2ccc(Cl)cc2)cn1 (racemic),IC50,[1],25 nM
C[C@@H](c1ccc(-c2ccccc2)cc1)[C@H](NC(=O)C(C)(C)N)C(=O)NC(c1ccc(Cl)cc1)C(F)(F)F (mixture of isomers),half-life,[3],4.4 h
same,bioavailability,[4],40%
same,Vd,[5],24 L/kg
same,clearance,[6],78 mL/min/kg
same,AUC/dose,Mus musculus [7],0.19 µM·kg·h/mg
C[C@@H](c1ccc(-c2ccccc2)cc1)[C@H](NC(=O)C(C)(C)N)C(=O)N1CCC[C@H]1c1nc2cc(Cl)c(Cl)cc2[nH]1,concentration at 2 h,[16],166 nM
same,concentration at 6 h,[17],51 nM
same,Kp at 6 h,[18],0.04
same,concentration at 6 h,[19],3 nM
same,Kp at 2 h,[20],0.9
same,concentration at 2 h,[21],306 nM
same,concentration at 6 h,[22],91 nM
same,Kp at 6 h,[23],3.6
same,concentration at 2 h,[24],4 nM
same,concentration at 2 h,[25],186 nM
same,IC50,[2],26 nM
same,Kp at 2 h,[26],0.01
same,concentration at 6 h,[27],185 nM
C[C@@H](c1ccc(-c2ccccc2)cc1)[C@H](NC(=O)C(C)(C)N)C(=O)NC(c1ccncc1)c1ccc(Cl)cc1 (mixture of isomers),IC50,[1],0.4 nM
same,half-life,[3],3.6 h
same,Vd,[5],21 L/kg
same,clearance,[6],85 mL/min/kg
same,IC50,[2],6 nM
O=C(CCN1CCC(c2nc(-c3ccccn3)no2)CC1)NC(c1ccncc1)c1ccc(F)cc1 (racemic),IC50,[2],15 nM
CC(NC(=O)CCN1CCC(c2ccccc2)CC1)c1ccccc1-c1ccccc1 (centres undefined),IC50,[1],5.7 nM
